Converted amounts (≈) assume the structure as drawn.
What was measured:
[1] = Cytotoxicity against human Hep2 cells after 3 days by MTT reduction assay; assay type: cell-based, HEp-2
How it was run: (§1)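 Serial sample dilutions (from 40 mg/mL DMSO stock; top test concentration 1000 µg/mL in maintenance medium, 1% FBS with gentamicin) added in triplicate to confluent monolayers, 37 °C, 5% CO2. After 3 days MTT added for 3 h; formazan dissolved in DMSO, OD read at 540 and 690 nm. CC50 = concentration reducing viable cells to 50% of medium control.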

[2] = test system: Respiratory syncytial virus; assay: Antiviral activity against RSV Long in human Hep2 cells assessed as reduction of virus induced cytopathic effect; assay type: functional, organism-based; details: HEp-2
How it was run: (§2)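 CPE reduction assay: confluent monolayers received 0.1 mL of 100 TCID50 virus simultaneously with 0.1 mL of serial 2-fold sample dilutions. Samples were dissolved in DMSO, then diluted into maintenance medium (MEM, 1% FBS, gentamicin, L-glutamine). Incubation at 37 °C, 5% CO2 for 4-6 days. CPE was scored 0-4 against virus and cell controls. IC50 is the concentration halving CPE, estimated from plots.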

[3] = Selectivity index, CC50 for human Hep2 cells to IC50 for RSV Long; assay type: functional, HEp-2
How it was run: (§3)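 SI = CC50/IC50. CC50 came from an MTT assay: confluent monolayers were exposed in triplicate to sample dilutions for 3 days, then MTT was added for 3 h, formazan was dissolved in DMSO, and OD was read at 540/690 nm. CC50 is the concentration cutting viable cells to 50% of control. IC50 came from the CPE reduction assay in the matching cell line.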

[4] = Cytotoxicity against african green monkey Vero cells after 3 days by MTT reduction assay; assay type: cell-based; details: chlorocebus sabaeus; how it was run: as §1
Human alphaherpesvirus 1 = assay: Antiviral activity against HSV1 15577 in african green monkey Vero cells assessed as reduction of virus induced cytopathic effect; assay type: functional, organism-based; details: Human alphaherpesvirus 1, Vero; how it was run: as §2
[5] = Selectivity index, CC50 for african green monkey Vero cells to IC50 for HSV1 15577; assay type: functional; how it was run: as §3
[6] = Cytotoxicity against MDCK cells after 3 days by MTT reduction assay; assay type: cell-based, Canis lupus familiaris; details: dog; how it was run: as §1
[7] = Selectivity index, CC50 for MDCK cells to IC50 for influenza A virus H1N1 A/NWS/33; assay type: functional; how it was run: as §3
Coxsackievirus B3 = assay: Antiviral activity against Cox B3 virus in human Hep2 cells assessed as reduction of virus induced cytopathic effect; assay type: functional, organism-based; details: Enterovirus B, HEp-2; how it was run: as §2
[8] = Selectivity index, CC50 for human Hep2 cells to IC50 for Cox B3 virus; assay type: functional, HEp-2; how it was run: as §3

## O=C(Oc1cc(O)c2c(c1)OC(c1cc(O)c(O)c(O)c1)CC2)c1cc(O)c(O)c(O)c1 (stereo not drawn)
[1]
  CC50 at 72 h: 95 µg/mL (≈ 215 µM)
[1]; read-out: MNCC
  MNTC at 72 h: 25 µg/mL
[2]
  IC50: 5 µg/mL (≈ 11.3 µM)
[3]
  Ratio CC50/IC50: 19
[4]
  CC50 at 72 h: 120 µg/mL (≈ 271 µM)
[4]; read-out: MNCC
  MNTC at 72 h: 31.3 µg/mL
Human alphaherpesvirus 1
  IC50: 30 µg/mL (≈ 67.8 µM)
[5]
  Ratio CC50/IC50: 4
[6]
  CC50 at 72 h: 110 µg/mL (≈ 249 µM)
[6]; read-out: MNCC
  MNTC at 72 h: 62.5 µg/mL
[7]
  Ratio CC50/IC50: 7
Coxsackievirus B3
  IC50: 12.5 µg/mL (≈ 28.3 µM)
[8]
  Ratio CC50/IC50: 7.6

## Nc1nc2c(ncn2COCCO)c(=O)[nH]1 [ACYCLOVIR]
[4]
  CC50 at 72 h: > 500 µg/mL
Human alphaherpesvirus 1
  IC50: 0.25 µg/mL (≈ 1.11 µM)
[5]
  Ratio CC50/IC50: >2000
Coxsackievirus B3
  IC50: 25 µg/mL (≈ 111 µM)

## NC(=O)c1ncn([C@@H]2O[C@H](CO)[C@@H](O)[C@H]2O)n1 [RIBAVIRIN]
[2]
  IC50: 3 µg/mL (≈ 12.3 µM)
